# In ChEMBL document CHEMBL1134326, “C-16 artemisinin derivatives and their antimalarial and cytotoxic activities: syntheses of artemisinin monomers, dimers, trimers, and tetramers by nucleophilic additions to artemisitene” (J Med Chem, 2001):
# Key:
# Vero = experiment: Cytotoxicity against vero cells.; format: functional, cell-based; details: Chlorocebus sabaeus
# In short: (§1)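 Colorimetric cytotoxicity assay after Skehan on KB, BC and vero cell lines. Maximum concentration tested 130 µM. Ellipticine was the positive control. IC50 is reported in µM.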
# [1] = Cytotoxicity against KB cells.; format: functional, cell-based; details: Homo sapiens; in short: as §1
# Plasmodium falciparum = experiment: Antimalarial activity against Plasmodium falciparum; format: functional, organism-based
# In short: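 P. falciparum K1 (multidrug-resistant), asexual erythrocytic stage kept in continuous in vitro culture; microculture radioisotope method after Desjardins. EC50 is the concentration giving 50% reduction in parasite growth, measured as [3H]hypoxanthine uptake. Artemisinin and dihydroartemisinin served as standards.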
# BC [2] = experiment: Cytotoxicity against BC cells.; format: functional, cell-based; details: Homo sapiens; in short: as §1
# [3] = Therapeutic index(TI) as IC50 of vero cells to that of EC50; format: cell-based, Cricetulus griseus; details: chinese hamster, read-out: Ti
# BC [4] = experiment: Cytotoxicity against BC cells; format: functional, cell-based; details: Homo sapiens; in short: as §1
# KB = experiment: Cytotoxicity against KB cells; format: functional, cell-based; details: Homo sapiens; in short: as §1
# [5] = Therapeutic index (TI) determined as IC50 of vero cells to that of EC50; format: cell-based; details: plasmodium falciparum, read-out: TI
Compound,IC50 (Vero),IC50 [1],EC50 (Plasmodium falciparum),IC50 (BC [2]),selectivity ratio [3],IA (BC [4]),IA (KB),selectivity ratio [5]
CCCCCCC1(CC2C(=O)OC3OC4(C)CCC5C(C)CCC2C35OO4)C(=O)OC2OC3(C)CCC4C(C)CCC1C24OO3 (stereo not given),2.5 µM,4 µM,0.005 µM,1.3 µM,5,–,–,–
CC1CCC2C(CCC(=O)c3ccc[nH]3)C(=O)OC3OC4(C)CCC1C32OO4 (stereo not given),> 130 µM,–,0.0088 µM,–,–,Cytotoxic,Cytotoxic,> 1.5
